Positions of bridges follow the written chain, without caps; N, C: chain ends. Non-standard residues stand in square brackets, D forms with d. Residues, ends and D or L forms follow the SMILES beside them. *: point of attachment. hCys = N[C@@H](CCS)C(=O)O; Acm = CC(=O)NC*
test system: not listed separately; assay: Vasorelaxant activity in norepinephrine-contracted rabbit aortic rings, compared to AP(103-126); format: functional, Oryctolagus cuniculus, Aorta

SMILES	Relative potency
CC[C@H](C)[C@@H]1NC(=O)[C@H](CCCN=C(N)N)NC(=O)[C@H](CC(=O)O)NC(=O)[C@H]([C@@H](C)CC)NC(=O)[C@H](CCCN=C(N)N)NC(=O)[C@@H]2CCSSC[C@H](NC(=O)[C@H](CCC(N)=O)NC(=O)[C@H](C)NC(=O)CNC1=O)C(=O)NCC(=O)N[C@@H](CC(C)C)C(=O)NCC(=O)N[C@H](C(=O)N[C@@H](CC(N)=O)C(=O)N[C@@H](CO)C(=O)N[C@@H](Cc1ccccc1)C(=O)N[C@@H](CCCN=C(N)N)C(N)=O)CSSC[C@H](NC(=O)[C@H](CO)NC(=O)[C@@H](N)CO)C(=O)N[C@@H](Cc1ccccc1)C(=O)NCC(=O)N2 (H-SSCFG[hCys]RIDRIGAQCGLGCNSFR-NH2; disulfide 3-19, 6-15)	0.049
CC[C@H](C)[C@@H]1NC(=O)[C@H](CCCN=C(N)N)NC(=O)[C@H](CC(=O)O)NC(=O)[C@H]([C@@H](C)CC)NC(=O)[C@H](CCCN=C(N)N)NC(=O)[C@H](CSCNC(C)=O)NC(=O)CNC(=O)[C@H](Cc2ccccc2)NC(=O)[C@@H](NC(=O)[C@H](CO)NC(=O)[C@@H](N)CO)CSSC[C@@H](C(=O)N[C@@H](CC(N)=O)C(=O)N[C@@H](CO)C(=O)N[C@@H](Cc2ccccc2)C(=O)N[C@@H](CCCN=C(N)N)C(N)=O)NC(=O)CNC(=O)[C@H](CC(C)C)NC(=O)CNC(=O)[C@H](CO)NC(=O)[C@H](CCC(N)=O)NC(=O)[C@H](C)NC(=O)CNC1=O	1.03
CC[C@H](C)[C@@H]1NC(=O)[C@H](CCCN=C(N)N)NC(=O)[C@H](CC(=O)O)NC(=O)[C@H]([C@@H](C)CC)NC(=O)[C@H](CCCN=C(N)N)NC(=O)[C@H]2CSSC[C@@H](NC(=O)[C@H](CCC(N)=O)NC(=O)[C@H](C)NC(=O)CNC1=O)C(=O)NCC(=O)N[C@@H](CC(C)C)C(=O)NCC(=O)N[C@H](C(=O)N[C@@H](CC(N)=O)C(=O)N[C@@H](CO)C(=O)N[C@@H](Cc1ccccc1)C(=O)N[C@@H](CCCN=C(N)N)C(N)=O)CSSC[C@H](NC(=O)[C@H](CO)NC(=O)[C@@H](N)CO)C(=O)N[C@@H](Cc1ccccc1)C(=O)NCC(=O)N2	0.0073
CC[C@H](C)[C@@H]1NC(=O)[C@H](CCCN=C(N)N)NC(=O)[C@H](CC(=O)O)NC(=O)[C@H]([C@@H](C)CC)NC(=O)[C@H](CCCN=C(N)N)NC(=O)CNC(=O)CNC(=O)[C@H](Cc2ccccc2)NC(=O)[C@@H](NC(=O)[C@H](CO)NC(=O)[C@@H](N)CO)CSSC[C@@H](C(=O)N[C@@H](CC(N)=O)C(=O)N[C@@H](CO)C(=O)N[C@@H](Cc2ccccc2)C(=O)N[C@@H](CCCN=C(N)N)C(N)=O)NC(=O)CNC(=O)[C@H](CC(C)C)NC(=O)CNC(=O)[C@H](CO)NC(=O)[C@H](CCC(N)=O)NC(=O)[C@H](C)NC(=O)CNC1=O	1.7
CC[C@H](C)[C@@H]1NC(=O)[C@H](CCCN=C(N)N)NC(=O)[C@H](CC(=O)O)NC(=O)[C@H]([C@@H](C)CC)NC(=O)[C@H](CCCN=C(N)N)NC(=O)[C@@H](CSCNC(C)=O)NC(=O)CNC(=O)[C@H](Cc2ccccc2)NC(=O)[C@@H](NC(=O)[C@H](CO)NC(=O)[C@@H](N)CO)CSSC[C@@H](C(=O)N[C@@H](CC(N)=O)C(=O)N[C@@H](CO)C(=O)N[C@@H](Cc2ccccc2)C(=O)N[C@@H](CCCN=C(N)N)C(N)=O)NC(=O)CNC(=O)[C@H](CC(C)C)NC(=O)CNC(=O)[C@@H](CSCNC(C)=O)NC(=O)[C@H](CCC(N)=O)NC(=O)[C@H](C)NC(=O)CNC1=O	0.044
CC[C@H](C)[C@@H]1NC(=O)[C@H](CCCN=C(N)N)NC(=O)[C@H](CC(=O)O)NC(=O)[C@H]([C@@H](C)CC)NC(=O)[C@H](CCCN=C(N)N)NC(=O)[C@H](CCSCNC(C)=O)NC(=O)CNC(=O)[C@H](Cc2ccccc2)NC(=O)[C@@H](NC(=O)[C@H](CO)NC(=O)[C@@H](N)CO)CSSC[C@@H](C(=O)N[C@@H](CC(N)=O)C(=O)N[C@@H](CO)C(=O)N[C@@H](Cc2ccccc2)C(=O)N[C@@H](CCCN=C(N)N)C(N)=O)NC(=O)CNC(=O)[C@H](CC(C)C)NC(=O)CNC(=O)[C@H](CCSCNC(C)=O)NC(=O)[C@H](CCC(N)=O)NC(=O)[C@H](C)NC(=O)CNC1=O	0.068
CC[C@H](C)[C@@H]1NC(=O)[C@H](CCCN=C(N)N)NC(=O)[C@H](CC(=O)O)NC(=O)[C@H]([C@@H](C)CC)NC(=O)[C@H](CCCN=C(N)N)NC(=O)CNC(=O)CNC(=O)[C@H](Cc2ccccc2)NC(=O)[C@@H](NC(=O)[C@H](CO)NC(=O)[C@@H](N)CO)CSSC[C@@H](C(=O)N[C@@H](CC(N)=O)C(=O)N[C@@H](CO)C(=O)N[C@@H](Cc2ccccc2)C(=O)N[C@@H](CCCN=C(N)N)C(N)=O)NC(=O)CNC(=O)[C@H](CC(C)C)NC(=O)CNC(=O)[C@H](CSCNC(C)=O)NC(=O)[C@H](CCC(N)=O)NC(=O)[C@H](C)NC(=O)CNC1=O	0.21
CC[C@H](C)[C@H](NC(=O)[C@H](CC/N=C(/N)NO)NC(=O)[C@H](CC(=O)O)NC(=O)[C@@H](NC(=O)[C@H](CCN=C(N)N)NC(=O)[C@H](CSCNC(C)=O)NC(=O)CNC(=O)[C@H](Cc1ccccc1)NC(=O)[C@H](CSCNC(C)=O)NC(=O)[C@H](CO)NC(=O)[C@@H](N)CO)[C@@H](C)CC)C(=O)NCC(=O)N[C@@H](C)C(=O)N[C@@H](CCC(N)=O)C(=O)C1SSC[C@@H](C(=O)N[C@@H](CC(N)=O)C(=O)CN[C@@H](CO)C(=O)N[C@@H](Cc2ccccc2)C(=O)N[C@@H](CCCN=C(N)N)C(N)=O)NC(=O)CNC(=O)[C@H](CC(C)C)NC(=O)CNC(=O)[C@H]1N (stereo in doubt; 9a)	0.028
CC[C@H](C)[C@@H]1NC(=O)[C@H](CCCN=C(N)N)NC(=O)[C@H](CC(=O)O)NC(=O)[C@H]([C@@H](C)CC)NC(=O)[C@H](CCCN=C(N)N)NC(=O)[C@H](CCSCNC(C)=O)NC(=O)CNC(=O)[C@H](Cc2ccccc2)NC(=O)[C@@H](NC(=O)[C@H](CO)NC(=O)[C@@H](N)CO)CSSC[C@@H](C(=O)N[C@@H](CC(N)=O)C(=O)N[C@@H](CO)C(=O)N[C@@H](Cc2ccccc2)C(=O)N[C@@H](CCCN=C(N)N)C(N)=O)NC(=O)CNC(=O)[C@H](CC(C)C)NC(=O)CNC(=O)[C@H](CSCNC(C)=O)NC(=O)[C@H](CCC(N)=O)NC(=O)[C@H](C)NC(=O)CNC1=O	0.24
CC[C@H](C)[C@@H]1NC(=O)[C@H](CCCN=C(N)N)NC(=O)[C@H](CC(=O)O)NC(=O)[C@H]([C@@H](C)CC)NC(=O)[C@H](CCCN=C(N)N)NC(=O)[C@@H](NC(=O)CNC(=O)[C@H](Cc2ccccc2)NC(=O)[C@H](CSCNC(C)=O)NC(=O)[C@H](CO)NC(=O)[C@@H](N)CO)CSSC[C@@H](C(=O)N[C@@H](CC(N)=O)C(=O)N[C@@H](CO)C(=O)N[C@@H](Cc2ccccc2)C(=O)N[C@@H](CCCN=C(N)N)C(N)=O)NC(=O)CNC(=O)[C@H](CC(C)C)NC(=O)CNC(=O)[C@H](CSCNC(C)=O)NC(=O)[C@H](CCC(N)=O)NC(=O)[C@H](C)NC(=O)CNC1=O (H-SSC(Acm)FGCRIDRIGAQC(Acm)GLGCNSFR-NH2; disulfide 6-19)	0.0022
CC[C@H](C)[C@@H]1NC(=O)[C@H](CCCN=C(N)N)NC(=O)[C@H](CC(=O)O)NC(=O)[C@H]([C@@H](C)CC)NC(=O)[C@H](CCCN=C(N)N)NC(=O)[C@H](CSCNC(C)=O)NC(=O)CNC(=O)[C@H](Cc2ccccc2)NC(=O)[C@@H](NC(=O)[C@H](CO)NC(=O)[C@@H](N)CO)CSSC[C@@H](C(=O)NCC(=O)N[C@@H](CC(C)C)C(=O)NCC(=O)N[C@@H](CSCNC(C)=O)C(=O)N[C@@H](CC(N)=O)C(=O)N[C@@H](CO)C(=O)N[C@@H](Cc2ccccc2)C(=O)N[C@@H](CCCN=C(N)N)C(N)=O)NC(=O)[C@H](CCC(N)=O)NC(=O)[C@H](C)NC(=O)CNC1=O	0.042
CC[C@H](C)[C@H](NC(=O)[C@H](CC/N=C(/N)NO)NC(=O)[C@H](CC(=O)O)NC(=O)[C@@H](NC(=O)[C@H](CCN=C(N)N)NC(=O)[C@H](CSCNC(C)=O)NC(=O)CNC(=O)[C@H](Cc1ccccc1)NC(=O)[C@H](CSCNC(C)=O)NC(=O)[C@H](CO)NC(=O)[C@@H](N)CO)[C@@H](C)CC)C(=O)NCC(=O)N[C@@H](C)C(=O)N[C@@H](CCC(N)=O)C(=O)C1SSC[C@@H](C(=O)N[C@@H](CC(N)=O)C(=O)CN[C@@H](CO)C(=O)N[C@@H](Cc2ccccc2)C(=O)N[C@@H](CCCN=C(N)N)C(N)=O)NC(=O)CNC(=O)[C@H](CC(C)C)NC(=O)CNC(=O)[C@H]1N (stereo in doubt; 9b)	0.013
CC[C@H](C)[C@@H]1NC(=O)[C@H](CCCN=C(N)N)NC(=O)[C@H](CC(=O)O)NC(=O)[C@H]([C@@H](C)CC)NC(=O)[C@H](CCCN=C(N)N)NC(=O)[C@H](CSCNC(C)=O)NC(=O)CNC(=O)[C@H](Cc2ccccc2)NC(=O)[C@@H](NC(=O)[C@H](CO)NC(=O)[C@@H](N)CO)CSSC[C@@H](C(=O)N[C@@H](CC(N)=O)C(=O)N[C@@H](CO)C(=O)N[C@@H](Cc2ccccc2)C(=O)N[C@@H](CCCN=C(N)N)C(N)=O)NC(=O)CNC(=O)[C@H](CC(C)C)NC(=O)CNC(=O)[C@H](CSCNC(C)=O)NC(=O)[C@H](CCC(N)=O)NC(=O)[C@H](C)NC(=O)CNC1=O	0.43

species on record: Oryctolagus cuniculus; assay: Relative binding potency towards vasorelaxant binding site compared to AP(103-126)
Method in brief: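 Varied unlabeled peptide concentrations; started by adding membranes; 30 min at 25 °C. Filtration with ice-cold buffer, then gamma counting. Nonspecific binding measured with 10^-6 M unlabeled reference peptide. Specific binding fitted by nonlinear least squares.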

Relative potency	SMILES
0.84	CC[C@H](C)[C@@H]1NC(=O)[C@H](CCCN=C(N)N)NC(=O)[C@H](CC(=O)O)NC(=O)[C@H]([C@@H](C)CC)NC(=O)[C@H](CCCN=C(N)N)NC(=O)[C@@H](CCSCNC(C)=O)NC(=O)CNC(=O)[C@H](Cc2ccccc2)NC(=O)[C@@H](NC(=O)[C@H](CO)NC(=O)[C@@H](N)CO)CSSC[C@@H](C(=O)N[C@@H](CC(N)=O)C(=O)N[C@@H](CO)C(=O)N[C@@H](Cc2ccccc2)C(=O)N[C@@H](CCCN=C(N)N)C(N)=O)NC(=O)CNC(=O)[C@H](CC(C)C)NC(=O)CNC(=O)[C@@H](CCSCNC(C)=O)NC(=O)[C@H](CCC(N)=O)NC(=O)[C@H](C)NC(=O)CNC1=O
0.48	CC[C@H](C)[C@H]1NC(=O)[C@H](CCCN=C(N)N)NC(=O)[C@H](CC(=O)O)NC(=O)[C@@H]([C@@H](C)CC)NC(=O)[C@H](CCCN=C(N)N)NC(=O)[C@H](CSCNC(C)=O)NC(=O)CNC(=O)[C@@H](Cc2ccccc2)NC(=O)[C@H](NC(=O)[C@H](CO)NC(=O)[C@@H](N)CO)CSSC[C@H](C(=O)N[C@@H](CC(N)=O)C(=O)N[C@@H](CO)C(=O)N[C@@H](Cc2ccccc2)C(=O)N[C@@H](CCCN=C(N)N)C(N)=O)NC(=O)CNC(=O)[C@@H](CC(C)C)NC(=O)CNC(=O)[C@H](CSCNC(C)=O)NC(=O)[C@H](CCC(N)=O)NC(=O)[C@@H](C)NC(=O)CNC1=O

test system: Atrial natriuretic peptide receptor 3 (Oryctolagus cuniculus); assay: Relative binding potency towards non-vasorelaxant binding site compared to AP(103-126)

Relative potency	SMILES
0.84	CC[C@H](C)[C@@H]1NC(=O)[C@H](CCCN=C(N)N)NC(=O)[C@H](CC(=O)O)NC(=O)[C@H]([C@@H](C)CC)NC(=O)[C@H](CCCN=C(N)N)NC(=O)[C@@H](CCSCNC(C)=O)NC(=O)CNC(=O)[C@H](Cc2ccccc2)NC(=O)[C@@H](NC(=O)[C@H](CO)NC(=O)[C@@H](N)CO)CSSC[C@@H](C(=O)N[C@@H](CC(N)=O)C(=O)N[C@@H](CO)C(=O)N[C@@H](Cc2ccccc2)C(=O)N[C@@H](CCCN=C(N)N)C(N)=O)NC(=O)CNC(=O)[C@H](CC(C)C)NC(=O)CNC(=O)[C@@H](CCSCNC(C)=O)NC(=O)[C@H](CCC(N)=O)NC(=O)[C@H](C)NC(=O)CNC1=O
0.48	CC[C@H](C)[C@H]1NC(=O)[C@H](CCCN=C(N)N)NC(=O)[C@H](CC(=O)O)NC(=O)[C@@H]([C@@H](C)CC)NC(=O)[C@H](CCCN=C(N)N)NC(=O)[C@H](CSCNC(C)=O)NC(=O)CNC(=O)[C@@H](Cc2ccccc2)NC(=O)[C@H](NC(=O)[C@H](CO)NC(=O)[C@@H](N)CO)CSSC[C@H](C(=O)N[C@@H](CC(N)=O)C(=O)N[C@@H](CO)C(=O)N[C@@H](Cc2ccccc2)C(=O)N[C@@H](CCCN=C(N)N)C(N)=O)NC(=O)CNC(=O)[C@@H](CC(C)C)NC(=O)CNC(=O)[C@H](CSCNC(C)=O)NC(=O)[C@H](CCC(N)=O)NC(=O)[C@@H](C)NC(=O)CNC1=O

— ChEMBL document CHEMBL1124339, “Conformationally restricted analogues of atriopeptin(103-125)amide” (J Med Chem, 1989)
